Measured values: ChEMBL document CHEMBL1147681, “Identification of a terphenyl derivative that blocks the cell cycle in the G0-G1 phase and induces differentiation in leukemia cells” (J Med Chem, 2006)
Active and inactive are the calls of the source. The rule behind the calls is not given here.

Experiments:
HL-60 [1] = test: Antiproliferative activity against human HL60 cell line; assay type: functional, cell-based
In short: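 Cell growth inhibition measured by counting cells with an automatic cell counter in sensitive HL60, MDR HL60R and Bcr-Abl-expressing K562 cells. IC50 is the concentration inhibiting 50% of cell growth.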

HL-60 [2] = test: Cell cycle arrest in human HL60 cells by accumulation at S phase at 30 uM; assay type: functional, cell-based
In short: (§1)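 HL60 cells were stained with propidium iodide and analysed by flow cytometry for sub-G0-G1, G0-G1, S and G2-M peaks against untreated control. Exposures were 50 µM for 8 h or 24 h, 10 µM for 96 h, and 20 or 30 µM for 24 h.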

HL-60 [3] = test: Proapoptotic activity against human HL60 cell line; assay type: functional, cell-based
In short: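 Apoptosis assessed by morphological assay and annexin V test. AC50 is the concentration inducing apoptosis in 50% of cells.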

HL-60 [4] = test: Induction of differentiation of human HL60 cells at 10 uM measured as expression of monocytic marker CD14 after 4 days; assay type: functional
In short: (§2)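 HL60 cells exposed to 10 µM compound; CD14 (monocytic), CD11b and CD11c (granulocytic) surface expression measured by flow cytometry, as percentage of positive cells versus untreated control. Read-out given as 72 h in text, 4 days in table.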

HL-60 [5] = test: Induction of differentiation of human HL60 cells at 10 uM measured as expression of granulocytic marker CD11b after 4 days; assay type: functional; in short: as §2
HL-60 [6] = test: Induction of differentiation of human HL60 cells at 10 uM measured as expression of granulocytic marker CD11c after 4 days; assay type: functional; in short: as §2
HL-60 [7] = test: Cell cycle arrest in human HL60 cells by accumulation at G2/M phase at 10 uM; assay type: functional, cell-based
In short: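 HL60 cells exposed for 24 h at 10 µM, stained with propidium iodide, and analysed by flow cytometry for DNA content. Sub-G0-G1 (apoptotic), G0-G1, S and G2-M peaks compared with untreated HL60 cells.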

HL-60 [8] = test: Cell cycle arrest in human HL60 cells by accumulation at G2/M phase at 20 uM; assay type: functional, cell-based; in short: as §1
HL-60 [9] = test: Cell cycle arrest in human HL60 cells by accumulation at G0/G1 phase at 10 uM after 96 hrs; assay type: functional, cell-based; in short: as §1
HL-60 [10] = test: Cell cycle arrest in human HL60 cells by accumulation at G0/G1 phase at 50 uM after 8 hrs; assay type: functional, cell-based; in short: as §1

For `COc1cc(/C=C/c2cccc(OC)c2O)cc(OC)c1`, the IC50 (HL-60 [1]) was 3.5 µM, the Activity (HL-60 [2]) was “Active” and the AC50 (HL-60 [3]) was 15 µM.
Molecule `COc1cc(OC)cc(-c2ccc(-c3ccc(O)cc3)cc2)c1` has an IC50 (HL-60 [1]) of 2.5 µM and an AC50 (HL-60 [3]) of 30 µM.
Work on `COc1cc(/C=C/c2cccc(O)c2)cc(OC)c1` yielded an IC50 (HL-60 [1]) of 23 µM and an AC50 (HL-60 [3]) of 58 µM.
`COc1cc(/C=C/c2ccccc2O)cc(OC)c1` was tested, and the IC50 (HL-60 [1]) was 9 µM and the AC50 (HL-60 [3]) was 35 µM.
In the case of `COc1cc(/C=C/c2ccc(O)cc2)cc(OC)c1` [PTEROSTILBENE], the AC50 (HL-60 [3]) is reported as 75 µM.
`COc1cc(OC)cc(-c2ccc3cc(O)ccc3c2)c1` gave an IC50 (HL-60 [1]) of 10 µM and an AC50 (HL-60 [3]) of 19 µM.
`COc1cc(/C=C/c2cc(Cl)ccc2O)cc(OC)c1` was tested, and the IC50 (HL-60 [1]) was 14 µM and the AC50 (HL-60 [3]) was 29 µM.
With `COc1cc(/C=C/c2cc(C(C)(C)C)c(O)c(C(C)(C)C)c2)cc(OC)c1` the IC50 (HL-60 [1]) was 84 µM and the AC50 (HL-60 [3]) was over 100 µM.
Work on `Oc1ccc(-c2cccc(-c3cc(O)cc(O)c3)c2)cc1` yielded an IC50 (HL-60 [1]) of 27 µM and an AC50 (HL-60 [3]) of 63 µM.
`COc1cc(OC)cc(-c2ccccc2-c2ccc(O)cc2)c1` showed an IC50 (HL-60 [1]) of 5 µM and an AC50 (HL-60 [3]) of 10 µM.
`Oc1ccc(/C=C/c2cc(O)cc(O)c2)cc1` [RESVERATROL] showed an Activity (HL-60 [4]) of 23%, an Activity (HL-60 [5]) of 24% and an Activity (HL-60 [6]) of 22%.
`COc1ccc(-c2cccc(-c3cc(OC)cc(OC)c3)c2)cc1` gave an IC50 (HL-60 [1]) of 50 µM and an AC50 (HL-60 [3]) of over 100 µM.
Molecule `COc1cc(OC)cc(-c2ccc3cc(OC)ccc3c2)c1` has an IC50 (HL-60 [1]) of 76 µM and an AC50 (HL-60 [3]) of 91 µM.
With `COc1ccc(-c2ccccc2-c2cc(OC)cc(OC)c2)cc1` the IC50 (HL-60 [1]) was 7 µM and the AC50 (HL-60 [3]) was 15 µM.
`CCOc1cc(/C=C/c2cc(OC)cc(OC)c2)ccc1O` gave an IC50 (HL-60 [1]) of 11 µM and an AC50 (HL-60 [3]) of 18 µM.
For `Oc1cc(O)cc(-c2ccc3cc(O)ccc3c2)c1`, the IC50 (HL-60 [1]) was 28 µM and the AC50 (HL-60 [3]) was 48 µM.
For `COc1cc(OC)cc(-c2cccc(-c3ccc(O)cc3)c2)c1`, the IC50 (HL-60 [1]) was 4.8 µM and the AC50 (HL-60 [3]) was 23 µM.
In the case of `COc1ccc(/C=C/c2cc(OC)cc(OC)c2)cc1` [TRISMETHOXYRESVERATROL], the IC50 (HL-60 [1]) is reported as 2.5 µM, the Activity (HL-60 [7]) is reported as “Active” and the AC50 (HL-60 [3]) is reported as 4 µM.
`Oc1ccc(-c2ccccc2-c2cc(O)cc(O)c2)cc1` was tested, and the IC50 (HL-60 [1]) was 3.5 µM, the Activity (HL-60 [8]) was “Active” and the AC50 (HL-60 [3]) was 9 µM.
`COc1cc(/C=C/c2cc(OC)c(O)c(OC)c2)cc(OC)c1` was tested, and the IC50 (HL-60 [1]) was 20 µM and the AC50 (HL-60 [3]) was 79 µM.
In the case of `COc1ccc(-c2ccc(-c3cc(OC)cc(OC)c3)cc2)cc1`, the IC50 (HL-60 [1]) is reported as 75 µM and the AC50 (HL-60 [3]) is reported as over 100 µM.
For `Oc1ccc(-c2ccc(-c3cc(O)cc(O)c3)cc2)cc1`, the Activity (HL-60 [4]) was 58%, the Activity (HL-60 [9]) was “Active” and the IC50 (HL-60 [1]) was 7 µM. The Activity (HL-60 [5]) was 62%, the Activity (HL-60 [10]) was “Active” and the AC50 (HL-60 [3]) was 25 µM. It also gave an Activity (HL-60 [6]) of 60%.
